Laboratory results published in ChEMBL document CHEMBL4706750, “Design and Catalyzed Activation of Mycophenolic Acid Prodrugs” (ACS Med Chem Lett, 2021).
Active and inactive are the calls of the source. The calls are words filed in the database; no cut-off is given here.

Assays:
[1] = Toxicity in human hepatocytes assessed by dehydrogenase activity measured after 48 hrs by CCK-8 assay; assay type: cell-based, Hepatocyte
Outline: (§1)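 Cells cultured with compound for 48 h, then dehydrogenase activity read by colorimetric CCK-8 assay. EC50 derived from the concentration series. Cells were primary human hepatocytes or the MIN6 pancreatic β-cell line, as the line states.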

[2] = Toxicity in mouse MIN6 cells assessed by dehydrogenase activity measured after 48 hrs by CCK-8 assay; assay type: cell-based; outline: as §1
[3] = molecular target: Inosine-5'-monophosphate dehydrogenase 2 (Homo sapiens) (UniProt P12268); test: Inhibition of IMPDH2 (unknown origin) assessed by conversion of NAD+ to NADH preincubated for 30 mins followed by addition of inosine-5'- monophosphate substrate and NAD at 10 uM measured by plate reader method
Inosine-5'-monophosphate dehydrogenase 2 (Homo sapiens), sequence (P12268 2-514 limits assumed): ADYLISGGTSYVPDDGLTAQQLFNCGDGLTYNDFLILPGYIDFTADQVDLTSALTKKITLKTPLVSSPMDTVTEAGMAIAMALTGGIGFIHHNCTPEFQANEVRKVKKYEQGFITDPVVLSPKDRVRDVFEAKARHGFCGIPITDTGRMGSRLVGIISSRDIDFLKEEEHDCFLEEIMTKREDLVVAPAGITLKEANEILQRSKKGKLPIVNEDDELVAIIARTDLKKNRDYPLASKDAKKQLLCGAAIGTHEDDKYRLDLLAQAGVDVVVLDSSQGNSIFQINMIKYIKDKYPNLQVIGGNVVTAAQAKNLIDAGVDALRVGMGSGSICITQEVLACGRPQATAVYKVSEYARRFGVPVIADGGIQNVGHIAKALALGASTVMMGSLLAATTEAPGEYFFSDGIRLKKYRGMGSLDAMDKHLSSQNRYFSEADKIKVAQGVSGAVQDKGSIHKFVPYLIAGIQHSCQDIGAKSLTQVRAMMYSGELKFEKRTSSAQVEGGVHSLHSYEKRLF
Outline: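 IMPDH2 enzyme exposed to test compounds, then stimulated with inosine-5′-monophosphate and NAD+. NADH formation followed by absorbance at 340 nm. Single test concentration of 10 μM.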

[4] = Stability of compound in PBS at pH 7.4 and 37 degree C measured by HPLC method; assay type: physicochemical; conditions: buffer
Outline: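 Compound incubated at 37 °C in PBS (pH 7.4, 5% DMSO) with no catalyst. Remaining compound followed over time.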

[5] = Prodrug conversion in PBS buffer assessed as mycophenolic acid formation in presence of nitroreductase and NADH.; assay type: ADME
Outline: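 Prodrug incubated at 37 °C in PBS (pH 7.4, 5% DMSO) with nitroreductase conjugated to 30 μm amino-terminated polystyrene beads by reductive amination, plus NADH. Release of mycophenolic acid followed over time.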

| inhibition [3] | Stabilty [4] | Drug metabolism [5] | Compound | EC50 at 48 h [1] | EC50 at 48 h [2] |
| --- | --- | --- | --- | --- | --- |
| Active |  |  | COc1c(C)c2c(c(O)c1C/C=C(\C)CCC(=O)O)C(=O)OC2 [MYCOPHENOLIC ACID] | 5.9 µM | 0.6 µM |
| inactive |  |  | C#CCOC(=O)CC/C(C)=C/Cc1c(OC)c(C)c2c(c1OCC#C)C(=O)OC2 | 6.7 µM |  |

Second part, the molecule before the results:

| Compound | inhibition [3] | Stabilty [4] | Drug metabolism [5] | EC50 at 48 h [1] | EC50 at 48 h [2] |
| --- | --- | --- | --- | --- | --- |
| COc1c(C)c2c(c(OCc3ccc([N+](=O)[O-])cc3)c1C/C=C(\C)CCC(=O)OCc1ccc([N+](=O)[O-])cc1)C(=O)OC2 | inactive |  |  | 8.3 µM |  |
| C#CCOc1c(C/C=C(\C)CCC(=O)O)c(OC)c(C)c2c1C(=O)OC2 | inactive | Stable |  | 20.1 µM |  |
| COc1c(C)c2c(c(OCc3ccc([N+](=O)[O-])cc3)c1C/C=C(\C)CCC(=O)O)C(=O)OC2 | inactive | Stable | Metabolite_Detected | 14.4 µM | 24 µM |
